Source: PubChem BioAssay AID588365 (Broad Institute, 2011)
Active and inactive are the calls of the source.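 The calls were made as follows: active = compounds lowering cell ATP signal whose fitted half-maximal concentration is at most ten times the top tested dose; inconclusive = flat curve losing 30 to 70 percent, or poor fit; inactive = the rest.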

Columns and labels:
[1] = viability loss of HeLa cells by ATP content – CellTiter-Glo, 24 h, dry powder, cytotoxicity control, dose response (AID 588365); settings: HeLa viability, CellTiter-Glo ATP luminescence, 24 h; at 35 µM (top of the series)
Method in brief: (§1)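 Test system: human HeLa cell line, viability by cellular ATP. Medium: phenol-red-free DMEM, 10% FBS. Incubation: 24 h compound exposure, 37 °C, then 10 min reagent, RT. Technique: luminescence of cellular ATP with CellTiter-Glo reagent.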

[2] = tested on: HeLa viability, CellTiter-Glo ATP luminescence, 24 h; experiment: as above
Method in brief: as §1

In the case of `CC1(C)[C@@H](O[C@H]2O[C@H](C(=O)O)[C@@H](O)[C@H](O)[C@H]2O[C@@H]2O[C@H](C(=O)O)[C@@H](O)[C@H](O)[C@H]2O)CC[C@]2(C)[C@H]3C(=O)C=C4[C@@H]5C[C@@](C)(C(=O)O)CC[C@]5(C)CC[C@@]4(C)[C@]3(C)CC[C@@H]12`, the activity change, negative = cytotoxicity [1] was -1.78% (inactive).

In the case of `Nc1c(/C=C2\C=CC(=O)C(O)=C2)c(=O)nc2sc(CC(=O)N3CCCCC3)nn12`, the activity change, negative = cytotoxicity [1] was -8.24% (inactive).

For `O=C1CCCC(O)=C1N=Nc1ccc(C(=O)O)cc1`, the activity change, negative = cytotoxicity [1] was -7.5% (inactive).

In the case of `Nc1c(C(=O)Nc2ccccc2F)sc2nc(Cc3ccccc3)cc(C(F)(F)F)c12`, the activity change, negative = cytotoxicity [1] was 0.381% (inactive).

For `COC(=O)c1ccccc1NC(=O)CCS(=O)(=O)c1ccc(Br)cc1`, the activity change, negative = cytotoxicity [1] was -2.03% (inactive).

With `CC1=NN(c2cccc(C(=O)O)c2)C(=O)/C1=C\C=C\c1ccco1` the activity change, negative = cytotoxicity [1] was -14.3% (inactive).

In the case of `O=C(O)CCNc1ccc(NCCC(=O)O)c2c1C(=O)c1ccccc1C2=O`, the AC50 [2] was 36.1 µM.

With `CSc1ccc(/C=N/Nc2cccc(C(=O)O)c2)cc1` the activity change, negative = cytotoxicity [1] was -3.96% (inactive).

With `Clc1ccc(-c2nnc3sc(-c4ccc(Br)o4)nn23)cc1` the activity change, negative = cytotoxicity [1] was -0.723% (inactive).

With `O=C(O)CC(C(=O)O)N1C(=O)/C(=C/C=C/c2ccco2)SC1=S` (stereo unspecified) the activity change, negative = cytotoxicity [1] was 4.8% (inactive).

In the case of `O=C1/C(=C/c2ccco2)Oc2c1ccc(O)c2CN1CCCCC1`, the activity change, negative = cytotoxicity [1] was 4.06% (inactive).

In the case of `O=C(O)CCCCCn1c(SCC(=O)c2ccc(O)c(O)c2)nc2ccsc2c1=O`, the activity change, negative = cytotoxicity [1] was -3.5% (inactive).

In the case of `CN(C)S(=O)(=O)c1cc(C(=O)NC2CCSc3ccccc32)ccc1Cl` (stereo unspecified), the activity change, negative = cytotoxicity [1] was -9.03% (inactive).

In the case of `O=C(O)C1Nc2c(O)cc(Cl)c([N+](=O)[O-])c2C2C=CCC12` (stereo unspecified), the activity change, negative = cytotoxicity [1] was -4.48% (inactive).

Work on `O=c1c(O)cccc2cc(O)c(O)c(O)c12` yielded an AC50 [2] of 16.1 µM.

In the case of `CCC(=O)Oc1ccc2c(c1)O/C(=C\c1ccco1)C2=O`, the activity change, negative = cytotoxicity [1] was -1.46% (inactive).
